Measurements gathered from unrelated publications.
Each line is one published result; the experiments were not run side by side.
Target: Phosphatidylinositol 4-phosphate 5-kinase type-1 gamma (PIP5K1C, Homo sapiens, UniProt O60331)

SMILES	read-out	mode	technique	tested at	endpoint	value
CS(=O)(=O)Nc1cccc(-c2csc(NC(=O)CSc3nc4nccnc4c(=O)n3CCc3ccccc3)n2)c1	enzyme activity	inhibitor		10 µM	inhibition	0%
COc1cc(Cl)c(C(=O)N[C@@H](CN[C@H]2CC[C@@H](N)CC2)Cc2ccc(C#N)cc2)cc1-c1ccc(CN[C@H](C)c2ccc(C)cc2)o1	enzyme activity	inhibitor		1 µM	remaining activity	96%
Cc1ccc(C(=O)Nc2ccc(CN3CCN(C)CC3)c(C(F)(F)F)c2)cc1C#Cc1cnc2cccnn12	cell-free assay			23.5 nM	remaining signal	100%
CNCc1ccccc1-c1csc([C@@H](C)Nc2nc(C)nc3cc(OC)c(OC)cc23)c1	cell-free assay		competition with immobilised ligand	1 µM	remaining binding	88%
Cc1cc(NC(=O)c2cccc3cc(-c4cccc5[nH]nc(N)c45)ccc23)ccc1F	enzyme activity	inhibitor		0.1 µM	activity vs control	110%
Cc1ccc(NC(=O)c2ccc(C)c(C(F)(F)F)c2)cc1C#Cc1nn(C2CCC(O)CC2)c2ncnc(N)c12 (centres unmarked)	cell-free assay			10 µM	remaining signal	98%
O=C(CSc1nc2nccnc2c(=O)n1CCc1ccccc1)Nc1nccs1	enzyme activity	inhibitor		10 µM	inhibition	12%
Cc1cnc(NC2CCOCC2)nc1-n1cnc(C(=O)NC(CN)c2cc(F)cc(Cl)c2)c1 (centres unmarked)	enzyme activity	inhibitor	radiometric	1 µM	remaining activity	96%
CC1=C(C#N)C(c2ccc3c(c2)c(NC(=O)c2ccccc2C)nn3C)C(C#N)=C(C)N1	cell-free assay		competition with immobilised ligand	1 µM	remaining binding	91%
Nc1ncnc2occ(-c3ccc(NC(=O)Nc4cc(C(F)(F)F)ccc4F)cc3)c12	cell-free assay			20 µM	remaining signal	0%
CN1CC(Oc2cnc(C#N)cc2-c2ccn3nc(NC(=O)C4CC4)cc3c2)C1	enzyme activity	inhibitor		1 µM	inhibition	-3%
